From ChEMBL document CHEMBL1152253, “Inhibition of the CRM1-mediated nucleocytoplasmic transport by N-azolylacrylates: structure-activity relationship and mechanism of action” (Bioorg Med Chem, 2008)
Activity calls are given as the source filed them. The rule behind the calls is not given here.

Legend:
Assay type in all cases: cell-based
[1] = target: Exportin-1 (Homo sapiens) (UniProt O14980); experiment: Inhibition of CRM1-mediated nucleocytoplasmic transport of RevM5 mutant in HEK293 cells assessed as RevM5-GFP nuclear localization at 0.08 ug/ml after 2 hrs by fluorescence microscopy
Procedure, shortened: (§1)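 HEK 293T cells in 96-well trays were transfected with pRevM5-GFP by calcium phosphate, and compound was added one day later. RevM5-GFP distribution was scored by fluorescence microscopy 2 h after addition. Mainly nuclear localization was scored positive; cytoplasmic localization was scored negative.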

[2] = target: Exportin-1 (Homo sapiens) (UniProt O14980); experiment: Inhibition of CRM1-mediated nucleocytoplasmic transport of RevM5 mutant in HEK293 cells assessed as RevM5-GFP nuclear localization at 2 ug/ml after 2 hrs by fluorescence microscopy; procedure, shortened: as §1
[3] = target: Exportin-1 (Homo sapiens) (UniProt O14980); experiment: Inhibition of CRM1-mediated nucleocytoplasmic transport of RevM5 mutant in HEK293 cells assessed as RevM5-GFP nuclear localization at 10 ug/ml after 2 hrs by fluorescence microscopy; procedure, shortened: as §1
[4] = target: Exportin-1 (Homo sapiens) (UniProt O14980); experiment: Inhibition of CRM1-mediated nucleocytoplasmic transport of RevM5 mutant in HEK293 cells assessed as RevM5-GFP nuclear localization at 0.4 ug/ml after 2 hrs by fluorescence microscopy; procedure, shortened: as §1

Exportin-1 (Homo sapiens), sequence (O14980 whole entry): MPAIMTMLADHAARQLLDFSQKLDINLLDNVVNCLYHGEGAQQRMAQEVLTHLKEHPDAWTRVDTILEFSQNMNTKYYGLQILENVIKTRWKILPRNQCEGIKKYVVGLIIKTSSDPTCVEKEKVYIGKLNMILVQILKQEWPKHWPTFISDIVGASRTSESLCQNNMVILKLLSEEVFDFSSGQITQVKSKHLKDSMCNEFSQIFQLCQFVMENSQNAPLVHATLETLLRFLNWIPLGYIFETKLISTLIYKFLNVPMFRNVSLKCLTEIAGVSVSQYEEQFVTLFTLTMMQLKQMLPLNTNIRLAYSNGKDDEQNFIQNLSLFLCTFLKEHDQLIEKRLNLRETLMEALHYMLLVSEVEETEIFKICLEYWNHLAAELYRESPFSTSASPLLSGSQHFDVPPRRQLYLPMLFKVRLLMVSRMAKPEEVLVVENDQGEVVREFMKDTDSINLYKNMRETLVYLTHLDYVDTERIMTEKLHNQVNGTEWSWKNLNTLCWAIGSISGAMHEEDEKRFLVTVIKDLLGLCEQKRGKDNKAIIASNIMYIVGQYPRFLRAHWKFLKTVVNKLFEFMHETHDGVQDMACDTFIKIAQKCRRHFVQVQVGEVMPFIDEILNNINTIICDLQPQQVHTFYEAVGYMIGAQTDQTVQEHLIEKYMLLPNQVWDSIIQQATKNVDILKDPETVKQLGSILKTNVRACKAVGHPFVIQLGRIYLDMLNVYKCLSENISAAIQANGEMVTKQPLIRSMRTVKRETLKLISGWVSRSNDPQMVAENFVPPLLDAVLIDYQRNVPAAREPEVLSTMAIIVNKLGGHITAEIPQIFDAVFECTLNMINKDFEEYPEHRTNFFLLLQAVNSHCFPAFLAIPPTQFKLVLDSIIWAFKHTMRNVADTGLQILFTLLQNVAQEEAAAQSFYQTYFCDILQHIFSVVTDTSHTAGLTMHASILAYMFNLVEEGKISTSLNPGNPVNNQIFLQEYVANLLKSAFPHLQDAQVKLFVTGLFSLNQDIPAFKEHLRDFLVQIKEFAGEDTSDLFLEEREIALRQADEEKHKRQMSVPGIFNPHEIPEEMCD

| SMILES | Activity [1] | Activity [2] | Activity [3] | Activity [4] |
| --- | --- | --- | --- | --- |
| CCOC(=O)/C=C/n1ccnc1-c1ccccc1 | inactive | inactive | inactive | inactive |
| CCOC(=O)/C=C/n1nnnc1-c1ccc(Cl)cc1 | inactive | inactive | inactive | inactive |
| Fc1cccc(-c2nnn[nH]2)c1 | inactive | inactive | inactive | inactive |
| Brc1cccc(-c2nnn[nH]2)c1 | inactive | inactive | inactive | inactive |
| CCOC(=O)C=Cn1ccnc1-c1ccccc1 | inactive | inactive | inactive | inactive |
| CCOC(=O)/C=C/n1nnc(-c2ccccc2Cl)n1 | inactive | inactive | Active | inactive |
| CCOC(=O)/C=C/n1cnc(-c2ccccc2)c1 | inactive | inactive | – | inactive |
| CCOC(=O)/C=C\n1ncnn1 | inactive | inactive | inactive | inactive |
| CCOC(=O)/C=C\n1nnc(-c2ccccc2)n1 | inactive | inactive | Active | inactive |
| CCOC(=O)/C=C/n1nnnc1-c1cccc(Cl)c1 | inactive | inactive | – | inactive |
| CCOC(=O)/C=C\n1nnnc1-c1ccccc1Cl | inactive | inactive | – | inactive |
| CCOC(=O)/C=C/n1nnnc1-c1ccccc1 | inactive | inactive | inactive | inactive |
| CCOC(=O)/C=C\n1ccc(-c2ccccc2)n1 | inactive | inactive | inactive | inactive |
| CCOC(=O)/C=C\n1nnc(-c2cccc(I)c2)n1 | inactive | Active | Active | – |
| CCOC(=O)/C=C/n1nnc(-c2cccc(I)c2)n1 | inactive | – | Active | inactive |
| CCOC(=O)/C=C\n1nnc(-c2ccccc2Cl)n1 | inactive | Active | Active | – |
| CCOC(=O)/C=C\n1nnc(-c2cccc(F)c2)n1 | inactive | Active | Active | – |
| CCOC(=O)/C=C/n1nnnc1-c1cccc(I)c1 | inactive | inactive | – | inactive |
| CCOC(=O)/C=C/n1nnc(-c2cccc(Br)c2)n1 | inactive | – | Active | inactive |
| CCOC(=O)/C=C/n1nnnc1-c1cccc(F)c1 | inactive | inactive | – | inactive |
| CCOC(=O)/C=C\n1cnc(-c2ccccc2N)n1 | inactive | – | Active | inactive |
| CCOC(=O)/C=C\n1nnc(-c2ccc(Cl)cc2)n1 | inactive | – | Active | inactive |
| CCOC(=O)/C=C\n1nnc(-c2cccc(Br)c2)n1 | inactive | Active | Active | – |
| CCOC(=O)/C=C\n1cnc(-c2ccccc2)c1 | inactive | – | Active | inactive |
| CCOC(=O)/C=C/n1nnnc1-c1cccc(Br)c1 | inactive | inactive | – | inactive |
| CCOC(=O)/C=C/n1nnc(-c2ccccc2)n1 | inactive | – | – | inactive |
